Each structure is given as a SMILES string.

For one data set, the target named is CYP2C9 (Homo sapiens, UniProt P11712). The data set can be described thus: Inhibition of human CYP2C9 expressed in baculovirus-infected insect cells at 10 uM using Luciferin-H as substrate in presence of NADPH by P450-Glo luminescence assay relative to control. As to conditions: probe Luciferin-H.
Data set [1] concerns Leishmania infantum. Description: Anti-parasitic activity against Leishmania infantum amastigotes infected in human THP1 cells at 50 uM after 5 days by Giemsa staining based assay relative to control. The data set is classed as functional, cell-based. To be noted: THP-1, 120 h. The procedure, abridged: (§1)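 Intracellular L. infantum amastigotes in host cells, imaged by high-content automated imaging. Host cell number, infected cells and parasites per infected cell were counted. Infection Ratio = infected cells / total cells.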

In data set [2] the test system is Leishmania infantum. The data set can be described thus: Anti-parasitic activity against Leishmania infantum amastigotes infected in human THP1 cells after 5 days by Giemsa staining based assay. The data set is classed as functional, cell-based. To be noted: THP-1, 120 h. The procedure, abridged:
as §1

In the next data set the target is Aurora kinase B (Homo sapiens, UniProt Q96GD4). Description: Inhibition of N-terminal-GST-tagged recombinant full length human Aurora B expressed in baculovirus infected Sf9 cells at 10 uM using native Swine Myelin Basic Protein as substrate measured after 60 mins by ADP-Glo assay relative to control. As to conditions: probe native Swine Myelin Basic Protein. A digest of the protocol: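 Aurora B kinase activity measured by ADP-Glo, which detects ADP formed through a coupled luciferase luminescence read-out.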
(In general: ADP-Glo turns the ADP formed in a reaction into a luminescent signal.)

The nature of data set [3]: Lipophilicity, log P of the compound. The data set is classed as physicochemical. As to conditions: octanol/water.
The next data set has as its target CYP2C19 (Homo sapiens, UniProt P33261). Description: Inhibition of human CYP2C19 expressed in baculovirus-infected insect cells at 10 uM using Luciferin-H EGE as substrate in presence of NADPH by P450-Glo luminescence assay relative to control. To be noted: probe Luciferin-H EGE. The data set is classed as ADME. A digest of the protocol:
(§2)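 CYP enzymes as microsomal preparations from baculovirus-infected insect cells, run on the P450-Glo luminogenic substrate platform. A fall in light output indicates inhibition.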

The test system of another data set is 786-0. The data set can be described thus: Mitochondrial toxicity in human 786-O cells at 10 uM by mitotracker red chloromethyl-Xrosamine staining based-uptake method relative to control. As to conditions: 786-0, 10 µM. The data set is classed as cell-based. The procedure, abridged: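 786-O renal carcinoma cells kept in RPMI-1640 with 2 mM glutamine, 10% v/v FCS, streptomycin 100 µg/ml and penicillin G 100 U/ml. Mitochondrial toxicity monitored by MitoTracker Red CMXRos uptake with high-content imaging.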

Data set [4] in a line: Selectivity index, ratio of CC50 for human THP1 cells to EC50 for anti-parasitic activity against Leishmania infantum amastigotes infected in human THP1 cells. The data set is classed as toxicity, cell-based. As to conditions: THP-1 cells, read-out: Ratio CC50/EC50. The procedure, abridged: (§3)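 SI = CC50 in PMA-differentiated THP-1 macrophages (MTT) divided by the antiparasitic EC50.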

A further data set has as its target T1, CYP1A2 (Homo sapiens, UniProt P05177).
T1 sequence (P05177 whole entry): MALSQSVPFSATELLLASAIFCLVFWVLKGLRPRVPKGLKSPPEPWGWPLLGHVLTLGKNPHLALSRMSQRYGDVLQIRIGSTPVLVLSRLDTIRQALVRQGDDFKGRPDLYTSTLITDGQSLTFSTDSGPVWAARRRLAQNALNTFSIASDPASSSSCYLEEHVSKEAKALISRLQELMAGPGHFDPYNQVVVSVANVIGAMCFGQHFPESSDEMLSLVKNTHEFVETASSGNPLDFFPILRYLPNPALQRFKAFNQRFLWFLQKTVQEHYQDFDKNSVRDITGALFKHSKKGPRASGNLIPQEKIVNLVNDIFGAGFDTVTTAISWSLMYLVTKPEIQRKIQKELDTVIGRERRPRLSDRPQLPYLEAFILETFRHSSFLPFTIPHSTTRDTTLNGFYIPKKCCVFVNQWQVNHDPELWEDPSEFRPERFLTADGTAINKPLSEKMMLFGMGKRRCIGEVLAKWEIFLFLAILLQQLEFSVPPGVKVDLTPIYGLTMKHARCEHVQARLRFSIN
Description: Inhibition of human CYP1A2 expressed in baculovirus-infected insect cells at 10 uM using Luciferin-1A2 as substrate in presence of NADPH by P450-Glo luminescence assay relative to control. The data set is classed as ADME. As to conditions: probe Luciferin-1A2. The procedure, abridged:
as §2

For another data set, the target named is hERG (KCNH2) (Homo sapiens, UniProt Q12809). The data set can be described thus: Inhibition of human ERG at 10 uM by Tracer Red dye based fluorescence polarization assay relative to control. To be noted: probe Tracer Red dye. On the technique in general: In fluorescence polarisation assays a small probe gives low polarisation when free and higher when bound to something large.

Another data set addresses CYP3A4 (Homo sapiens, UniProt P08684). The data set can be described thus: Inhibition of human CYP3A4 expressed in baculovirus-infected insect cells at 10 uM using Luciferin-PFBE as substrate in presence of NADPH by P450-Glo luminescence assay relative to control. The data set is classed as ADME. As to conditions: probe Luciferin-PFBE.
Data set [5] is described as follows: Cytotoxicity against human […] cells assessed as cell growth at 10 uM by Cell titer-Glo assay relative to control. As to conditions: WI-38 cells, read-out: Activity. The data set is classed as cell-based. The procedure, abridged:
(§4)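 A549 and WI-38 cells grown in DMEM with 10% v/v FCS, streptomycin 100 µg/ml and penicillin G 100 U/ml. Cell number read as cellular ATP by CellTiter-Glo luminescence. Growth 60–100% scored non-cytotoxic, 0–60% cytostatic, below 0 cytotoxic.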

Data set [6] can be described thus: Cytotoxicity against human THP1 cells by MTT assay. The data set is classed as cell-based. To be noted: THP-1 cells. A digest of the protocol: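 THP-1 cells differentiated to macrophages with PMA, viability read by colorimetric MTT. CC50 and NOAEL are the arithmetic mean of at least two independent determinations, each run in triplicate.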
Data set [7] in a line: Cytotoxicity against human A549 cells assessed as cell growth at 10 uM by Cell titer-Glo assay relative to control. The data set is classed as cell-based. To be noted: read-out: Activity. The procedure, abridged: as §4
(In general: ATP-based viability assays read luminescence as a measure of living cells.)

A further data set addresses CYP2D6 (Homo sapiens, UniProt P10635). The data set can be described thus: Inhibition of human CYP2D6 expressed in baculovirus-infected insect cells at 10 uM using Luciferin-ME EGE as substrate in presence of NADPH by P450-Glo luminescence assay relative to control. The data set is classed as ADME. To be noted: probe Luciferin-ME EGE. A digest of the protocol: as §2

The subject of data set [8] is Trypanosoma cruzi. Description: Anti-parasitic activity against Trypanosoma cruzi Y promastigotes infected in HG39 cells at 10 uM by qPCR analysis relative to control. The data set is classed as functional, cell-based. As to conditions: in the assay text read “trypomastigotes” for “promastigotes”. The procedure, abridged:
(§5)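 Confluent HG39 cells (3 x 10^6 per well) infected at a 1:1 ratio with blood-derived T. cruzi Y strain trypomastigotes. Growth inhibition was read as parasite gDNA by TaqMan probe-based quantitative real-time PCR.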

The subject of data set [9] is Trypanosoma cruzi. The data set can be described thus: Anti-parasitic activity against Trypanosoma cruzi Y promastigotes infected in HG39 cells by qPCR analysis. To be noted: in the assay text read “trypomastigotes” for “promastigotes”. The data set is classed as functional, cell-based. A digest of the protocol: as §5
For data set [10], the system named is Trypanosoma brucei brucei. Description: Anti-parasitic activity against bloodstream form of Trypanosoma brucei brucei Lister 427 at 10 uM after 72 hrs by resazurin-based assay relative to control. The data set is classed as functional. As to conditions: Lister 427, 72 h. A digest of the protocol:
(§6)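 Bloodstream-form T. brucei, modified resazurin-based viability assay. EC50 is the arithmetic mean of at least two independent determinations, each run in triplicate.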

The nature of data set [11]: Selectivity index, ratio of CC50 for human THP1 cells to EC50 for anti-parasitic activity against bloodstream form of Trypanosoma brucei brucei Lister 427. The data set is classed as toxicity. To be noted: THP-1 cells, read-out: Ratio CC50/EC50. The procedure, abridged:
as §3

Data set [12] relates to Trypanosoma brucei brucei. Description: Anti-parasitic activity against bloodstream form of Trypanosoma brucei brucei Lister 427 after 72 hrs by resazurin-based assay. The data set is classed as functional. To be noted: Lister 427, 72 h. The procedure, abridged: as §6
Data set [13] in a line: Cytotoxicity against human A549 cells assessed as cell growth by Cell titer-Glo assay. The data set is classed as cell-based. The procedure, abridged:
as §4

The target of another data set is T2, Cytochrome P450 1A2 (Homo sapiens, UniProt P05177).
T2 sequence (P05177 whole entry): T1 sequence (P05177 whole entry)
The data set can be described thus: Inhibition of human CYP1A2 expressed in baculovirus-infected insect cells using Luciferin-1A2 as substrate in presence of NADPH by P450-Glo luminescence assay. The data set is classed as ADME. A digest of the protocol: as §2

The target of the next data set is Cytochrome P450 2C19 (Homo sapiens, UniProt P33261). Description: Inhibition of human CYP2C19 expressed in baculovirus-infected insect cells using Luciferin-H EGE as substrate in presence of NADPH by P450-Glo luminescence assay. The data set is classed as ADME. The procedure, abridged:
as §2

The target of the next data set is Cytochrome P450 2D6 (Homo sapiens, UniProt P10635). Description: Inhibition of human CYP2D6 expressed in baculovirus-infected insect cells using Luciferin-ME EGE as substrate in presence of NADPH by P450-Glo luminescence assay. The data set is classed as ADME. A digest of the protocol: as §2
Sequence of Cytochrome P450 2D6 (P10635 whole entry): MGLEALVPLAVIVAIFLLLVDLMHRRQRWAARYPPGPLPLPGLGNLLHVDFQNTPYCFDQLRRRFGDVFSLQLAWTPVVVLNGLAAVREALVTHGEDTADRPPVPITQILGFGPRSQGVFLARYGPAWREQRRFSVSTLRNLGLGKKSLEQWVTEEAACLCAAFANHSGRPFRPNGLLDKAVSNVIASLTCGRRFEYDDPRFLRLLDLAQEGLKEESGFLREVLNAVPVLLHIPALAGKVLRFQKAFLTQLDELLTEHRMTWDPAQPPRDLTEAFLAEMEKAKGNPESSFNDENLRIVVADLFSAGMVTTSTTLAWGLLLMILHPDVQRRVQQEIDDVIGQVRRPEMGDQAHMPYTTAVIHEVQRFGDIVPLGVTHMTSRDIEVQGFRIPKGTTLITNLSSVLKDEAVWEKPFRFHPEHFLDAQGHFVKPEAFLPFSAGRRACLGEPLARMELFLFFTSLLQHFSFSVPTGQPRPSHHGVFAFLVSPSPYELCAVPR

Sequence of CYP2D6 (P10635 whole entry): as above
Sequence of CYP3A4 (P08684 whole entry): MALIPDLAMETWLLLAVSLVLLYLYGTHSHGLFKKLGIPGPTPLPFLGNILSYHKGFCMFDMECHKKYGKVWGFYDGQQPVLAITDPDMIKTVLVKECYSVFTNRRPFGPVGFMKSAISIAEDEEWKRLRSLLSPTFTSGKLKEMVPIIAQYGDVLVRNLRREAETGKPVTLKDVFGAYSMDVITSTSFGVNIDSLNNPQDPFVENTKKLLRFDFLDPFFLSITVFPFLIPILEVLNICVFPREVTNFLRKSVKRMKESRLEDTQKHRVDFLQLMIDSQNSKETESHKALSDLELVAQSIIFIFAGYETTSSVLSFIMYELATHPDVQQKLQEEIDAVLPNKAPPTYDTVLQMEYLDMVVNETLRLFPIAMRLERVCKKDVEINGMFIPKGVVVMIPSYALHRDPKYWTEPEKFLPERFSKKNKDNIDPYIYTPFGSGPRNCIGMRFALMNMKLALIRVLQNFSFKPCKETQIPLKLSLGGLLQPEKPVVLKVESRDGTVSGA
Sequence of Aurora kinase B (Q96GD4 whole entry): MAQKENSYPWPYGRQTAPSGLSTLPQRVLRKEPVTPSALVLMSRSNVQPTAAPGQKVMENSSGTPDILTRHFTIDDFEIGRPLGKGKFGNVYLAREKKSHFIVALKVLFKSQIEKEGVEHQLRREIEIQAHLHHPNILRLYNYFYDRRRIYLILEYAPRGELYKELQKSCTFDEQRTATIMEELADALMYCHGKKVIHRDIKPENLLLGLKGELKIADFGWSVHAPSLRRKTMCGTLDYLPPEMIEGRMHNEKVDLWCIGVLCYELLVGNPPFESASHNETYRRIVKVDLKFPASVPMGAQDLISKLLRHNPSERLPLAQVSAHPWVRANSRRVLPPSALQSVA
Sequence of hERG (KCNH2) (Q12809 whole entry): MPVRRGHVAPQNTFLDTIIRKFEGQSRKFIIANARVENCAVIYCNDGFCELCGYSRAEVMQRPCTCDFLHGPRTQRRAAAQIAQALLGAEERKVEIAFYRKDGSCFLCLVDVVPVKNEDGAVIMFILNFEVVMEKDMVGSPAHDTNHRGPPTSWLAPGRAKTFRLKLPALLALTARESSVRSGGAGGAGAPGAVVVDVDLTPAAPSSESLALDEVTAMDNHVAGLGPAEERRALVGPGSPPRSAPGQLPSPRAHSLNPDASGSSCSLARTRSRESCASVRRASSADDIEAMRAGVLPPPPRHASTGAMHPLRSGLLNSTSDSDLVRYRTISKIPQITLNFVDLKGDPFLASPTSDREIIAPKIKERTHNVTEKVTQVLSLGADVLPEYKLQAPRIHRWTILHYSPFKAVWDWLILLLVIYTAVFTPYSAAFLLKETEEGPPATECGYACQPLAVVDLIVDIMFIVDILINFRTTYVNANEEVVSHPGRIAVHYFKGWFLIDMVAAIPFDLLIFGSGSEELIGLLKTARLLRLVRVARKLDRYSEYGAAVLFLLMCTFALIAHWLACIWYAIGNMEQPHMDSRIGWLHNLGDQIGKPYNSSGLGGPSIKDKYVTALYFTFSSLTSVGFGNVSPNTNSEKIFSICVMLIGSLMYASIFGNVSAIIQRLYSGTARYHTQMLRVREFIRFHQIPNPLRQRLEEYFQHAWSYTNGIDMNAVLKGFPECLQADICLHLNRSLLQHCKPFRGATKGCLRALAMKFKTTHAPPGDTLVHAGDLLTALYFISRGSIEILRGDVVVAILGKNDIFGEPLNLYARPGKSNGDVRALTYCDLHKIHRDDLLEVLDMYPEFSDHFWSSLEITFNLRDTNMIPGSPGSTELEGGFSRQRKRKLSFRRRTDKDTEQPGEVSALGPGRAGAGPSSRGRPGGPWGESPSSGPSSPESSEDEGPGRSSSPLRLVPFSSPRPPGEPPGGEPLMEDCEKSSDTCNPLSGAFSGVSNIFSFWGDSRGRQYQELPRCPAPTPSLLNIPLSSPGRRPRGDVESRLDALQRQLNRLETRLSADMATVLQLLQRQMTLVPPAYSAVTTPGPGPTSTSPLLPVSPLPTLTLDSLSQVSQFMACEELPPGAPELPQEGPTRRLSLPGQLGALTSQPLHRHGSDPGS
Sequence of CYP2C19 (P33261 whole entry): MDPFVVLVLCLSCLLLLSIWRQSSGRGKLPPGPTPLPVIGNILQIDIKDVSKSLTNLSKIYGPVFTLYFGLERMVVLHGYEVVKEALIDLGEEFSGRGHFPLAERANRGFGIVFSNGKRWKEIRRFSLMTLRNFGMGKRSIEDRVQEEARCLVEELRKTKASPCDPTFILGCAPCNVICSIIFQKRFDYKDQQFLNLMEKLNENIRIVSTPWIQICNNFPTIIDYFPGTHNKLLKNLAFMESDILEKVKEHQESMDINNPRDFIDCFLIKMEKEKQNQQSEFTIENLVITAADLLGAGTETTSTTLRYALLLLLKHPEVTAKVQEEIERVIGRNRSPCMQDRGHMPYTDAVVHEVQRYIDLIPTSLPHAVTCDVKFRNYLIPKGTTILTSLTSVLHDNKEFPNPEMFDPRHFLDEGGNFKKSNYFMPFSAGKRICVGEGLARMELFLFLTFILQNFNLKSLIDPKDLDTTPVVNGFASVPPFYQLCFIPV
Sequence of CYP2C9 (P11712 whole entry): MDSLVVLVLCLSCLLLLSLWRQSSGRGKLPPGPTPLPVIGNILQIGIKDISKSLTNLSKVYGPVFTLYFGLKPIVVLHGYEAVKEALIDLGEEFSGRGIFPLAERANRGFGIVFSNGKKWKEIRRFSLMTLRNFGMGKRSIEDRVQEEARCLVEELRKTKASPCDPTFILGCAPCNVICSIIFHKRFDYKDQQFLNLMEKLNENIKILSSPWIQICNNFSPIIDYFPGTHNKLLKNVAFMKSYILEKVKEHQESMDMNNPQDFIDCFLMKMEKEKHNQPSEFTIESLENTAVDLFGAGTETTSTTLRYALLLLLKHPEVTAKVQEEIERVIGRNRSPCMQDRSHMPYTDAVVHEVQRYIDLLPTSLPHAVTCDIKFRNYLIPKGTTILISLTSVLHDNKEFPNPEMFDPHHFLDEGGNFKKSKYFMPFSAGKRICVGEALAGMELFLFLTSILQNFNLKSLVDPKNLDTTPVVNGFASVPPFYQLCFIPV
Sequence of Cytochrome P450 2C19 (P33261 whole entry): as the sequence (P33261 whole entry) above

The term inhibition denotes the relative decrease from the control value, in per cent. As usually defined, the EC50 is the concentration at which the effect is half-maximal. Read a low EC50 as higher potency in that assay. For orientation: logP means the decadic logarithm of the partition coefficient of the neutral form, usually between octanol and water. Read a high logP as higher lipophilicity. Broadly, the CC50 is the concentration giving 50% cytotoxicity. A low value points to harm at low concentration. `COc1ccc(C(=O)/C=C/c2cc(OC)c(OC)c(OC)c2)c(O)c1`: the inhibition at 10 µM on CYP2C9 was 57.6%; at CYP2C19, 67.5%; on CYP1A2, 1.2%; at hERG (KCNH2) it was 34.7%; at CYP3A4 it was -10%; at CYP2D6, 65.1%. The inhibition at 10 µM with Trypanosoma cruzi [8] was determined as 60%. For the same compound, the inhibition at 50 µM in the data set on Leishmania infantum [1] turned out to be 71%. Besides, the figures for the EC50 with Leishmania infantum [2] and with Trypanosoma cruzi [9] were 30.6 µM and under 10 µM, respectively. Further, at Aurora kinase B, the inhibition at 1 h, 10 µM was -23.6%. In data set [3], this compound displayed a logP of 3.49. Further, the Activity with 786-0 stood at 1.1%. Also, in data set [4], the selectivity ratio is over 1.6. Besides, the results for the viability at 10 µM in data set [5] and in data set [7] were 78.1% and 127%, respectively. This compound also registered a CC50 in data set [6] of over 100 µM.
For the compound `COc1cccc(/C=C/C(=O)c2ccc(OC)cc2O)c1`, the inhibition at 10 µM on CYP2C9 is 47.4%; in data set [10], 100%; on CYP2C19, 63.5%; on CYP1A2 it was 75.4%; on hERG (KCNH2), 13.6%; at CYP3A4 it was -8.3%. In addition, the inhibition at 10 µM at CYP2D6 came to 58%; with Trypanosoma cruzi [8], 74%. In addition, the inhibition at 50 µM with Leishmania infantum [1] is 21%. Also, the inhibition at 1 h, 10 µM on Aurora kinase B is -10.6%. This compound returned a lipophilicity (logP) in data set [3] of 3.86. Further, the Activity with 786-0 is -2.9%. Also, the selectivity ratio in data set [11] is at least 7. Further, the results for the viability at 10 µM in [5] and in data set [7] were 63% and 110%, respectively. This compound gave a cytotoxic concentration (CC50) in [6] of over 25 µM. In addition, the EC50 in data set [12] is 3.4 µM; with Trypanosoma cruzi [9], under 10 µM.
In general, GI50 refers to the concentration at which growth is held to half of that of the control. The IC50 is the concentration needed to halve the response being measured. As to `N=C(N)c1ccc(OCCCCCOc2ccc(C(=N)N)cc2)cc1` [PENTAMIDINE], the GI50 in data set [13] was over 100 µM. Further, the results for the IC50 on Cytochrome P450 1A2, on Cytochrome P450 2C19 and on Cytochrome P450 2D6 were over 100 µM, over 100 µM and 24.8 µM, respectively. This compound also came in with a half-maximal effective concentration (EC50) in [12] of 0.00155 µM.
As to `COc1ccc(O)c(C(=O)/C=C/c2cc(OC)c(OC)c(OC)c2)c1`, the inhibition at 10 µM was 60.9% on CYP2C9; 100% in [10]; 84.6% at CYP2C19; 13.3% on CYP1A2; 9.5% against hERG (KCNH2); -3.1% at CYP3A4. The figures for the inhibition at 10 µM on CYP2D6 and in the data set on Trypanosoma cruzi [8] were 88.3% and 1%, respectively. The inhibition at 50 µM in the data set with Leishmania infantum [1] was 43%. For the same compound, the EC50 is 42.4 µM in the data set with Leishmania infantum [2] and 4.4 µM in data set [12]. Further, at Aurora kinase B, the inhibition at 1 h, 10 µM is -8.1%. Moreover, the logP in data set [3] was found to be 3.47. Moreover, the Activity with 786-0 is -6.4%. The selectivity ratio is over 1 in data set [4] and at least 6 in data set [11]. The viability at 10 µM was 73.9% in [5] and 108% in [7]. The same compound returned a CC50 in data set [6] of over 25 µM.

The record behind these values is ChEMBL document CHEMBL3997782, “Methoxylated 2'-hydroxychalcones as antiparasitic hit compounds” (Eur J Med Chem, 2017).
